Data published in ChEMBL document CHEMBL4017460, “A Tobramycin Vector Enhances Synergy and Efficacy of Efflux Pump Inhibitors against Multidrug-Resistant Gram-Negative Bacteria” (J Med Chem, 2017).
In brackets after ≈: the same amount, converted by molar mass. Activity calls are given as the source filed them. The rule behind the calls is not given here.

Assays:
Klebsiella pneumoniae [1] = test: Inhibition of RND efflux pump in Klebsiella pneumoniae isolate 116381 assessed as potentiation of minocycline-induced antibacterial activity by measuring fold reduction in minocycline MIC at 8 ug/ml after 18 to 24 hrs by microbroth dilution assay
In short: (§1)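 Absolute minocycline MIC taken from checkerboard broth dilution with a fixed 8 μg/mL adjuvant. Inoculum was a 0.5 McFarland saline suspension diluted 1:50 in MHB, incubated 37 °C for 18 h. MIC is the lowest concentration with no growth.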

[2] = system: Pseudomonas aeruginosa PAO1; test: Inhibition of RND efflux pump in Pseudomonas aeruginosa PAO1 assessed as potentiation of erythromycin-induced antibacterial activity […] by microbroth dilution assay
[3] = system: Pseudomonas aeruginosa PAO1; test: Inhibition of RND efflux pump in Pseudomonas aeruginosa PAO1 assessed as potentiation of novobiocin-induced antibacterial activity […] by microbroth dilution assay
Pseudomonas aeruginosa [4] = test: Antibacterial activity against Pseudomonas aeruginosa isolate P264-104354 after 18 to 24 hrs by microbroth dilution assay; format: functional
In short: (§2)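 Checkerboard in MHB: antibiotic 2-fold diluted along one axis, test agent 2-fold diluted along the other. Overnight culture standardized to 0.5 McFarland in saline, diluted 1:50 in MHB, added to wells, incubated 37 °C for 18 h. MIC is the lowest concentration with no growth. FIC = MIC in combination / MIC alone; FIC index = sum of both FICs.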

Pseudomonas aeruginosa [5] = test: Inhibition of RND efflux pump in Pseudomonas aeruginosa isolate 100036 assessed as potentiation of minocycline-induced antibacterial activity by measuring minocycline MIC at 8 ug/ml after 18 to 24 hrs by microbroth dilution assay (reference value: 64 ug/ml)
In short: as §2, with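 “broth microdilution:” for “in MHB:”, “adjuvant” for “test agent”, “wells,” for “wells, incubated”, “FICI” for “FIC index”, “the two FICs; FICI ≤0.5 is synergy.” for “both FICs.”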

[6] = system: Pseudomonas aeruginosa PAO1; test: Inhibition of RND efflux pump in Pseudomonas aeruginosa PAO1 assessed as potentiation of minocycline-induced antibacterial activity at 8 ug/ml after 18 to 24 hrs by checker board assay; in short: as §2
[7] = system: Pseudomonas aeruginosa PAO1; test: Inhibition of RND efflux pump in Pseudomonas aeruginosa PAO1 assessed as potentiation of doxycycline-induced antibacterial activity by measuring fold reduction in doxycycline MIC at 8 ug/ml after 18 to 24 hrs by microbroth dilution assay relative to doxycycline alone
In short: as §2, with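 “broth microdilution:” for “in MHB:”, “adjuvant” for “test agent”, “wells,” for “wells, incubated”, “FICI” for “FIC index”, “the two FICs; FICI ≤0.5 is synergy.” for “both FICs.”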

Pseudomonas aeruginosa [8] = test: Inhibition of RND efflux pump in Pseudomonas aeruginosa isolate 101885 assessed as potentiation of minocycline-induced antibacterial activity by measuring minocycline MIC at 8 ug/ml after 18 to 24 hrs by microbroth dilution assay (reference value: 16 to 32 ug/ml); in short: as §1
[9] = system: Pseudomonas aeruginosa PAO1; test: Inhibition of RND efflux pump in Pseudomonas aeruginosa PAO1 assessed as increase in tetracycline uptake measured at 1 min interval for 30 mins by fluorescence assay
In short: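 Tetracycline uptake assay in P. aeruginosa PAO1: enhancement of tetracycline fluorescence as it enters cells, monitored with compound present at several concentrations.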

Pseudomonas aeruginosa [10] = test: Inhibition of RND efflux pump in Pseudomonas aeruginosa isolate P260-97103 assessed as potentiation of minocycline-induced antibacterial activity by measuring fold reduction in minocycline MIC at 0.25 times antibacterial MIC after 18 to 24 hrs by microbroth dilution assay
In short: as §2, with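 “broth microdilution:” for “in MHB:”, “adjuvant” for “test agent”, “wells,” for “wells, incubated”, “FICI” for “FIC index”, “the two FICs; FICI ≤0.5 is synergy.” for “both FICs.”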

Pseudomonas aeruginosa [11] = test: Inhibition of RND efflux pump in Pseudomonas aeruginosa isolate 101885 assessed as potentiation of minocycline-induced antibacterial activity at 8 ug/ml after 18 to 24 hrs by checker board assay; in short: as §2
Pseudomonas aeruginosa [12] = test: Antibacterial activity against colistin-resistant Pseudomonas aeruginosa isolate 91433 after 18 to 24 hrs by microbroth dilution assay; format: functional
In short: as §2, with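 “broth microdilution:” for “in MHB:”, “adjuvant” for “test agent”, “wells,” for “wells, incubated”, “FICI” for “FIC index”, “the two FICs; FICI ≤0.5 is synergy.” for “both FICs.”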

Pseudomonas aeruginosa [13] = test: Potentiation of minocycline-induced antibacterial activity against mexAB-oprM deficient Pseudomonas aeruginosa PAO200 after 18 to 24 hrs by microbroth dilution assay; format: functional
Klebsiella pneumoniae [14] = test: Inhibition of RND efflux pump in Klebsiella pneumoniae isolate 116381 assessed as potentiation of minocycline-induced antibacterial activity at 8 ug/ml after 18 to 24 hrs by microbroth dilution assay; in short: as §2
Pseudomonas aeruginosa [15] = test: Potentiation of rifampicin-induced antibacterial activity against Pseudomonas aeruginosa PAO1 […] by microbroth dilution assay; format: functional
Pseudomonas aeruginosa [16] = test: Antibacterial activity against Pseudomonas aeruginosa isolate 100036 after 18 to 24 hrs by microbroth dilution assay; format: functional; in short: as §2
Pseudomonas aeruginosa [17] = test: Induction of cytoplasmic membrane depolarization in Pseudomonas aeruginosa PAO1 by DiSC3(5) dye based fluorescence assay; format: functional
In short: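 Cytoplasmic membrane depolarization in P. aeruginosa PAO1, monitored by DiSC3(5) fluorescence across a range of compound concentrations. Colistin served as positive control.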

Pseudomonas aeruginosa [18] = test: Inhibition of RND efflux pump in colistin-resistant Pseudomonas aeruginosa isolate 101243 assessed as potentiation of minocycline-induced antibacterial activity by measuring fold reduction in minocycline MIC at 8 ug/ml after 18 to 24 hrs by microbroth dilution assay
In short: as §2, with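 “broth microdilution:” for “in MHB:”, “adjuvant” for “test agent”, “wells,” for “wells, incubated”, “FICI” for “FIC index”, “the two FICs; FICI ≤0.5 is synergy.” for “both FICs.”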

[19] = system: Pseudomonas aeruginosa PAO1; test: Inhibition of RND efflux pump in Pseudomonas aeruginosa PAO1 assessed as potentiation of tobramycin-induced antibacterial activity after 18 to 24 hrs by checker board assay; in short: as §2
Klebsiella pneumoniae [20] = test: Antibacterial activity against Klebsiella pneumoniae isolate 116381 after 18 to 24 hrs by microbroth dilution assay; format: functional; in short: as §2
Klebsiella pneumoniae [21] = test: Inhibition of RND efflux pump in Klebsiella pneumoniae isolate 116381 assessed as potentiation of minocycline-induced antibacterial activity by measuring minocycline MIC at 8 ug/ml after 18 to 24 hrs by microbroth dilution assay (reference value: 128 ug/ml); in short: as §1
Pseudomonas aeruginosa [22] = test: Inhibition of RND efflux pump in Pseudomonas aeruginosa isolate P262-104354 assessed as potentiation of minocycline-induced antibacterial activity by measuring fold reduction in minocycline MIC at 0.25 times antibacterial MIC after 18 to 24 hrs by microbroth dilution assay
In short: as §2, with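 “broth microdilution:” for “in MHB:”, “adjuvant” for “test agent”, “wells,” for “wells, incubated”, “FICI” for “FIC index”, “the two FICs; FICI ≤0.5 is synergy.” for “both FICs.”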

Enterobacter cloacae [23] = test: Antibacterial activity against Enterobacter cloacae isolate 117029 after 18 to 24 hrs by microbroth dilution assay; format: functional; in short: as §2
[24] = system: Pseudomonas aeruginosa PAO1; test: Inhibition of RND efflux pump in Pseudomonas aeruginosa PAO1 assessed as potentiation of gentamicin-induced antibacterial activity after 18 to 24 hrs by checker board assay; in short: as §2
Enterobacter cloacae [25] = test: Inhibition of RND efflux pump in Enterobacter cloacae isolate 117029 assessed as potentiation of minocycline-induced antibacterial activity by measuring minocycline MIC at 8 ug/ml after 18 to 24 hrs by microbroth dilution assay (reference value: 128 to 256 ug/ml); in short: as §1
Pseudomonas aeruginosa [26] = test: Inhibition of RND efflux pump in Pseudomonas aeruginosa isolate P259-96918 assessed as potentiation of minocycline-induced antibacterial activity by measuring minocycline MIC at 8 ug/ml after 18 to 24 hrs by microbroth dilution assay (reference value: 32 ug/ml); in short: as §1
Pseudomonas aeruginosa [27] = test: Induction of outer membrane permeabilization in Pseudomonas aeruginosa PAO1 assessed as increase in NPN uptake up to 100 secs by fluorescence assay; format: functional
In short: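 Outer membrane permeabilization in PAO1 cells, read as accumulation of 1-N-phenylnaphthylamine (NPN) by fluorescence over a range of compound concentrations. Triton X-100 (1%) and EDTA (10 mM) served as positive controls.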

Structure (SMILES) | fold change (FC) (Klebsiella pneumoniae [1]) | fractional inhibitory concentration index (FICI) [2] | fractional inhibitory concentration index (FICI) [3] | MIC (Pseudomonas aeruginosa [4]) [µg/mL] | MIC (Pseudomonas aeruginosa [5]) [µg/mL] | fractional inhibitory concentration index (FICI) [6] | fold change (FC) [7] | MIC (Pseudomonas aeruginosa [8]) [µg/mL] | inhibition [9] | fold change (FC) (Pseudomonas aeruginosa [10]) | fractional inhibitory concentration index (FICI) (Pseudomonas aeruginosa [11]) | MIC (Pseudomonas aeruginosa [12]) [µg/mL] | Activity (Pseudomonas aeruginosa [13]) | fractional inhibitory concentration index (FICI) (Klebsiella pneumoniae [14]) | fractional inhibitory concentration index (FICI) (Pseudomonas aeruginosa [15]) | MIC (Pseudomonas aeruginosa [16]) [µg/mL] | Activity (Pseudomonas aeruginosa [17]) | fold change (FC) (Pseudomonas aeruginosa [18]) | fractional inhibitory concentration index (FICI) [19] | MIC (Klebsiella pneumoniae [20]) [µg/mL] | other results
NC[C@H]1C[C@H](C(=O)N[C@H](CCc2ccccc2)C(=O)Nc2ccc3ccccc3c2)N(CCCCCCCCCCCCO[C@@H]2[C@@H](O[C@H]3O[C@H](CO)[C@@H](O)[C@H](N)[C@H]3O)[C@H](N)C[C@H](N)[C@H]2O[C@H]2O[C@H](CN)[C@@H](O)C[C@H]2N)C1 | 4 to 256 | < 0.2 | < 0.1 | 8 (≈ 7.52 µM) | < 0.25 | 0.09 | 8 to 64 | < 0.125 | Dose-dependent effect | 8 to 256 | 0.13 | 8 (≈ 7.52 µM) | inactive | 0.03 to 0.16 | <0.05 | 32 (≈ 30.1 µM) | Dose-dependent effect | 8 to 256 | > 1.5 | > 32 | MIC (Klebsiella pneumoniae [21]): 4 µg/mL; fold change (FC) (Pseudomonas aeruginosa [22]): 8 to 256; MIC (Enterobacter cloacae [23]): 32 µg/mL (≈ 30.1 µM); fractional inhibitory concentration index (FICI) [24]: > 1.5; MIC (Enterobacter cloacae [25]): 1 µg/mL; MIC (Pseudomonas aeruginosa [26]): < 0.5 µg/mL; Activity (Pseudomonas aeruginosa [27]): Dose-dependent effect
Cl.Cl.Cl.Cl.Cl.Cl.Cl.NC[C@H]1O[C@H](O[C@H]2[C@H](OCCCCCCCCCCCCN3CCN(Cc4cccc5ccccc45)CC3)[C@@H](O[C@H]3O[C@H](CO)[C@@H](O)[C@H](N)[C@H]3O)[C@H](N)C[C@@H]2N)[C@H](N)C[C@@H]1O | 4 to 256 | < 0.2 | < 0.1 | 128 | 0.5 | 0.19 | 8 to 64 | 0.5 | Dose-dependent effect | 8 to 256 | 0.05 | 32 | inactive | 0.13 to 0.38 | <0.05 | 256 | Dose-dependent effect | 8 to 256 | > 1.5 | > 32 | MIC (Klebsiella pneumoniae [21]): 16 µg/mL; fold change (FC) (Pseudomonas aeruginosa [22]): 8 to 256; MIC (Enterobacter cloacae [23]): > 32 µg/mL; fractional inhibitory concentration index (FICI) [24]: > 1.5; MIC (Enterobacter cloacae [25]): 8 µg/mL; MIC (Pseudomonas aeruginosa [26]): < 0.5 µg/mL; Activity (Pseudomonas aeruginosa [27]): Dose-dependent effect
Cl.Cl.Cl.Cl.Cl.Cl.NC[C@H]1O[C@H](O[C@H]2[C@H](OCCCCCCCCCCCCN3CC[C@@H](c4ccc(F)cc4)[C@H](COc4ccc5c(c4)OCO5)C3)[C@@H](O[C@H]3O[C@H](CO)[C@@H](O)[C@H](N)[C@H]3O)[C@H](N)C[C@@H]2N)[C@H](N)C[C@@H]1O | 4 to 256 | < 0.2 | < 0.1 | 64 | < 0.25 | 0.19 | 8 to 64 | 1 | Dose-dependent effect | 8 to 256 | 0.13 | 32 | inactive | 0.25 to 0.38 | <0.05 | 64 | Dose-dependent effect | 8 to 256 | > 1.5 | > 32 | MIC (Klebsiella pneumoniae [21]): 32 µg/mL; fold change (FC) (Pseudomonas aeruginosa [22]): 8 to 256; MIC (Enterobacter cloacae [23]): > 32 µg/mL; fractional inhibitory concentration index (FICI) [24]: > 1.5; MIC (Enterobacter cloacae [25]): 4 µg/mL; MIC (Pseudomonas aeruginosa [26]): 0.5 µg/mL; Activity (Pseudomonas aeruginosa [27]): Dose-dependent effect
